Where no end group is shown, it is not given here.
Tests used:
Type in all cases: physicochemical
[1] = Particle morphology by atomic force microscopy; details: nanostructures immobilized on poly-L-lysine coated mica, room temperature
[2] = Critical aggregation concentration, Nile red assay; details: Nile red fluorescence (Ex550/Em635), PBS pH 7.4, 0.1 to 500 μg/mL, overnight incubation at room temperature; intersection of two linear fits
[3] = Particle morphology and size by transmission electron microscopy; details: 0.1 mg/mL in HEPES 10 mM, negative staining with 2% uranyl acetate
Summary of the method: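 Applies to peptide–pNIPAm self-assembled particles. Samples at 0.1 mg/mL in 10 mM HEPES are applied to prewarmed carbon-coated copper grids for 2 min, and excess liquid is blotted off with filter paper. Grids are negatively stained with 2% uranyl acetate for 45 s and dried 10 min at room temperature. Morphology and size are then read from TEM images.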

Substance | particle diameter by AFM [1] [nm] | critical aggregation concentration (CAC) [2] | particle size by TEM [3]
Ac-AAVVLLLWGQAEPDRAHYNIVTF [HPV-SA] | ~100 | ca. 15 μM | 
HPV16 E7_43–57-poly(DMAm) [HPV-pDMAm] |  |  | no particles
HPV16 E7_43–57-poly(NIPAm) [HPV-pNIPAm] |  |  | 20–80 nm
OVA250–264-poly(NIPAm) [OVA-pNIPAm] |  |  | 20–80 nm

Source: article PMC5415879 (Molecular Pharmaceutics, 2017)
